Compound activity from PubChem BioAssay.
This is a sample that favours compounds with a hit; in the whole collection about 5.3% have one here.
T cruzi inh – blocks replication of Trypanosoma cruzi; actives 1.4% (n = 300,000); T. cruzi beta-gal in NIH3T3, luminescence, 90 h; inhibition, % (test concentration not listed);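 active = mean inhibition across valid replicates above about 55%, limit read from the data; inconclusive = mean below that limit but half or more replicates reach it; inactive = mean below it, under half of replicates reach it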;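 also: signal also drops with host cell toxicity which is not excluded here; 0% = plate median of DMSO wells and 100% = zero luminescence signal; higher percent means less beta-gal luminescence so fewer parasites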
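System: Mouse NIH/3T3 fibroblasts infected with β-gal-expressing T. cruzi Tulahuen C4 | Quantity: NIH/3T3 cells, 5,000 per well | Reagent: 5000 reporter trypomastigotes per well | Dosing: Compound pinned at 50 nL/well, DMSO | Schedule: 3 h host attachment, then at least 90 h co-culture | Detection: GalScreen luminescence, 60 min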
CSC inhib – blocks cancer stem cells; inhibition, % at 7.5 µM; actives 1.1% (n = 300,000); cancer stem cell-like cells viability, luminescence; AID 2717; in the data active = inhibition above about 75%; inconclusive = no clear call, values can overlap the other calls; tested in HMLE shEcad cells
Mdm2-MdmX inh – disrupts the human Mdm2-MdmX interaction; SaOS-2 split-luciferase Mdm2/MdmX complementation, luminescence; inhibition, % at 8 µM; actives 3% (n = 330,000);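 active = inhibition of at least 50% at 8 µM in the primary screen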
Target sequence (O15151 whole entry, looked up): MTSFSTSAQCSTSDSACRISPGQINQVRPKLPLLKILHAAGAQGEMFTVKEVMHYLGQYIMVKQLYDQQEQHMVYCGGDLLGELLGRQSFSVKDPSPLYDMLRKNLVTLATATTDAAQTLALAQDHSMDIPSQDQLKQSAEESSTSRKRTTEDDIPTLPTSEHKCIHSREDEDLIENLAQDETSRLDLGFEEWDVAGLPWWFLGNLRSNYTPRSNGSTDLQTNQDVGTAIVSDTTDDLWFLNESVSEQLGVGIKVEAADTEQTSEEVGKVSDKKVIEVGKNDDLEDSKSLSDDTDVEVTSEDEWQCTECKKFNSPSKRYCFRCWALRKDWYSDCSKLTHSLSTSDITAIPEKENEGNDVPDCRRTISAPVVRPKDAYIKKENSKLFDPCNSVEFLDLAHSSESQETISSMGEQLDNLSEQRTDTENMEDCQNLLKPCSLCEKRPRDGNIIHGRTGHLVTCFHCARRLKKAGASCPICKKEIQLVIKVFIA
Target sequence (Q00987 whole entry, looked up): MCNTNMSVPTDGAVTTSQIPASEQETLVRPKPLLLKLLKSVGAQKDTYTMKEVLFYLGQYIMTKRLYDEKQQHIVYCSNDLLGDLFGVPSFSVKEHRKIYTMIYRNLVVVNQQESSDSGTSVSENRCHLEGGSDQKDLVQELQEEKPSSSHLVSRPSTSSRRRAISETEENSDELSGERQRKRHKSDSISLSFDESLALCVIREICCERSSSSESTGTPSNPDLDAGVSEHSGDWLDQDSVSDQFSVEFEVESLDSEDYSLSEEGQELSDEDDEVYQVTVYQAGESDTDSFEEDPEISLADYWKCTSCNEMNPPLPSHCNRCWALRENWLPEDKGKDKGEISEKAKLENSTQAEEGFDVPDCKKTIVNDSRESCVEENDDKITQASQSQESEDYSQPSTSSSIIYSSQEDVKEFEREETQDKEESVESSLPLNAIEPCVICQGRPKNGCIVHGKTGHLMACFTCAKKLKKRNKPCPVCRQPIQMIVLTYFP
NALP3 yeast inh – NALP3 inhibition in yeast | Yeast reconstituted NLRP3/ASC/caspase-1, beta-gal luminescence, 24 h | inhibition, % at 10 µM | actives 0.39% (n = 330,000) | AID 2825;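 active = inhibition of 50% or more; inactive = inhibition below 50%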;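 also: plate controls were induced DMSO wells for no effect and uninduced yeast grown without galactose for full effect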
Beta apoptosis – blocks beta cell apoptosis. protection from apoptosis, % (concentration not given with the values). actives 0.8% (n = 300,000). AID 435005. INS-1E cytokine-induced death, ATP luminescence, 48 h; percent of positive-control rescue, neutral wells zero;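 active = Every replicate reaches about 75%, or at least half do and their mean reaches it too, limit read from the data; inconclusive = At least half of replicates reach the limit but their mean does not; inactive = Under half of replicates reach the limit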;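 also: 0% = cytokine-treated negative control wells and 100% = positive control rescue; higher means more ATP so stronger rescue from cytokine killing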
Calb FLC – C. albicans growth modulation with fluconazole; C. albicans CaCi-2 + fluconazole, Alamar Blue growth, 48 h; actives 0.57% (n = 300,000); growth inhibition, % (no concentration beside the values);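 active = growth inhibition above about 58% in most replicates, limit read from the data, passing the limit was not always enough; inconclusive = exactly half the replicates above a set limit; inactive = most replicates below a set limit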;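 also: all wells also contain fluconazole at 8 µg/ml as a sub-toxic cotreatment; 0% = median of DMSO wells and 100% = median of geldanamycin control wells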
NALP3 confirm – NALP3 inhibition confirmation in yeast | shares compounds with NALP3 yeast inh | inhibition, % at 10 µM | yeast expressing human NALP3, luminescence | AID 435006 | actives 81% (n = 1,300); in the data active = inhibition above about 48%
Casp1 ASC ctr – counter-screen for NALP3 inhibitors: yeast caspase-1-ASC; inhibition, % at 10 µM; yeast expressing Caspase-1-ASC, luminescence counter screen; shares compounds with NALP3 yeast inh; actives 66% (n = 1,000); AID 488784
NALP3 yeast rt – yeast NALP3 inhibition, confirmed on retest | inhibition, % at 10 µM | actives 53% (n = 1,000) | shares compounds with NALP3 yeast inh | yeast expressing human NALP3, luminescence read-out
Mdm2 MdmX conf – human Mdm2/MdmX binding inhibition, confirmed; shares compounds with Mdm2-MdmX inh; inhibition, % at 8 µM; AID 489028; luminescent assay; actives 55% (n = 10,000); in the data active = inhibition above about 40%
Full FLuc ctr – inhibits full-length luciferase, flagging false Mdm2/MdmX hits. shares compounds with Mdm2-MdmX inh. SaOS-2 full-length luciferase counterscreen, luminescence. actives 77% (n = 6,200). inhibition, % at 8 µM;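 active = mean inhibition at 8 µM reaching about 37%, which flags the compound as non-specific, limit read from the data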;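 also: p53-null SaOS-2 cells with luciferase driven by a doxycycline-inducible promoter; compound on cells about two nights before reading with doxycycline added after day one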
Numbers without * were called inactive; ? = inconclusive; . = no result given. Rule as the data show it, unless noted: active = inhibition above about 50%; inactive = the rest.

SMILES	T cruzi inh	CSC inhib	Mdm2-MdmX inh	NALP3 yeast inh	Beta apoptosis	Calb FLC	NALP3 confirm	Casp1 ASC ctr	NALP3 yeast rt	Mdm2 MdmX conf	Full FLuc ctr
Cc1cccc2c1-c1sc(C(=O)Nc3ccccc3N3CCN(C)CC3)cc1CO2	28	102*	65*	55*	4	?	64*	.	.	38	68*
CC(=O)NCCc1nc2cc(NC(=O)c3ccccc3Cl)ccc2n1C	-9	-3	.	.	3	-4	.	.	.	.	.
CCSc1nnc(NC(=O)c2ccccn2)s1	40	2	-5	55*	64	62	61*	.	.	.	.
COc1ccc(-c2ccc3c(c2)S(=O)(=O)c2cccc(C(=O)NC[C@@H]4CCCO4)c2C3=O)cc1OC	.	-16	35	21	0	.	.	.	.	.	.
COc1ccc(CCNC(=O)c2cc3c(=O)n4ccccc4nc3n(CCCN3CCOCC3)c2=N)cc1OC	9	5	10	-1	6	-11	.	.	.	.	.
CCc1noc(C)c1C(=O)Nc1ccc(C(F)(F)F)cc1	8	1	14	50*	3	-2	62*	49	46	.	.
Cc1ccc(CNC(=O)c2ccc([N+](=O)[O-])o2)cc1	47	-6	18	7	-27	-6	.	.	.	.	.
Cc1noc(C(=O)N2CC3(C)CC2CC(C)(C)C3)c1Cl (stereo not given)	10	1	12	18	-1	3	.	.	.	.	.
CCN1/C(=C/c2ccc3cc(C)ccc3[n+]2CC)Sc2ccccc21	53	102*	97*	56*	115*	.	68*	100*	99*	95*	8
c1ccc(-c2nc(Sc3ncnc4c3cnn4-c3ccccc3)n[nH]2)cc1	0	26	-2	50	-4	15	69*	.	.	.	.
O=C(Nc1ccccc1)Nc1cc(Cl)cc(Cl)c1	?	81*	91*	56*	70	-16	77*	68*	78*	80*	23
CC(C)=CCc1c(O)cc2oc3c(CC=C(C)C)c(O)c(O)c(CC=C(C)C)c3c(=O)c2c1O	40	3	100*	56*	.	0	74*	51*	47	43*	47*
CNC(=O)c1c(O)c2cccc3c2n(c1=O)CCC3	-7	.	75*	50*	.	-3	64*	39	48	84*	47*
COc1ccc(C(NC(C)=O)c2nccc3cc(OC)c(OC)cc23)cc1OC (stereo not given)	-26	.	5	27	.	0	.	.	.	.	.
Cc1ccc2oc(/N=C(\N)NC(=O)C(C)(C)C)nc2c1	-43	-3	87*	71*	0	5	58*	45	47	94*	32
CCOc1ccc(-n2c(SCC(=O)Nc3ccc(CC)cc3)nc3n[nH]c(C)c3c2=N)cc1	5	-11	42	-12	6	-4	.	.	.	.	.
COc1ccc(N(Cc2cc(=O)[nH]c3ccccc23)C(=O)c2ccco2)cc1	-10	-6	17	-8	-6	-13	.	.	.	.	.
Cc1ccc(S(=O)(=O)N2CCOCC2)cc1NC(=O)COC(=O)c1cncc(Br)c1	.	-8	14	21	-3	.	.	.	.	.	.
C=Cc1ncc(OC)c2c1[nH]c1ccccc12	41	40	100*	60*	50	-10	74*	81*	64*	59*	22
CN(C)CCCN(C(=O)c1cc(-c2cccs2)nc2ccccc12)c1nc2ccc(F)cc2s1	30	103*	100*	52*	6	-6	65*	50*	46	57*	68*
CCOC(=O)C1=Nc2ccccc2C1=[N+]=[N-]	30	-4	51*	82*	107*	-2	89*	97*	87*	9	.
OCCN(CCO)c1ncnc2c1sc1nc(N3CCOCC3)c3c(c12)CCCC3	37	2	16	0	11	39	.	.	.	.	.
Cc1cc(CN(C)C(=O)c2cc(COc3ccc4ncccc4c3)on2)on1	4	-12	24	15	39	-7	.	.	.	.	.
CC1(C)CC(=O)C2=C(C1)OC1=C(C(=O)CC(C)(C)C1)C2c1ccc(O)cc1O	5	30	100*	56*	102*	-2	56*	57*	42	83*	50*
CCN(CC)c1ccc2nc3ccccc3[n+](CC)c2c1	53	26	53*	67*	99*	90*	73*	44	57*	37	.
SMILES	T cruzi inh	CSC inhib	Mdm2-MdmX inh	NALP3 yeast inh	Beta apoptosis	Calb FLC	NALP3 confirm	Casp1 ASC ctr	NALP3 yeast rt	Mdm2 MdmX conf	Full FLuc ctr
O=S1(=O)Nc2c(ccc3cccnc23)-c2ccccc21	72*	96*	100*	70*	31	9	86*	98*	91*	97*	54*
COc1ccc(C)cc1NC(=O)CSc1nnc(COc2ccccc2)n1Cc1ccco1	30	38	6	16	11	14	.	.	.	.	.
CCCCc1ccc(NC(=O)Nc2c(C)n(C)n(-c3ccccc3)c2=O)cc1	7	4	-5	13	4	-2	.	.	.	.	.
Cc1ccc(N/N=C(\C#N)C(N)=S)cc1C	-4	21	64*	67*	-4	56	56*	42	41	53*	72*
OCCC1CN(Cc2ccc3cc(Cl)ccc3n2)CCN1Cc1ccsc1 (stereo not given)	23	13	5	8	-6	-3	.	.	.	.	.
CCCSc1nsc(NC(=O)Nc2ccc(F)cc2F)n1	13	95*	87*	51*	106*	2	51*	23	36	59*	71*
CC(C)n1nnnc1SCC(=O)Nc1cccc(F)c1	4	.	2	11	.	-4	.	.	.	.	.
CC(NC(=O)Nc1ccc(F)cc1)C(c1cccs1)N1CCCC1 (stereo not given)	-12	3	10	16	-4	21	.	.	.	.	.
CC1(C)COC(/C=C/c2cccc([N+](=O)[O-])c2)=N1	-16	-11	79*	55*	-52	?	62*	74*	57*	72*	39*
O=C(Nc1cccc(Cl)c1)c1cc(N=Nc2ccc([N+](=O)[O-])cc2Cl)ccc1O	-2	128*	92*	57*	46	3	86*	42	56*	97*	51*
O=C(O)c1cccc(NC(=S)N/N=C/c2cccc(O)c2)c1	-9	-7	13	20	2	-28	.	.	.	.	.
CN(C)Cc1ccc(O)c(CCc2ccccc2)n1	-8	-5	9	4	0	-7	.	.	.	.	.
COc1ccc(-n2nnnc2S(=O)(=O)CC(=O)N2CCCCC2)cc1	.	39	97*	57*	4	.	62*	63*	39	96*	14
